B1: tRNA (parent)
chain: GUUCCGUUGGCGUAAUGGUAACGCGUCUCCCUCCUAAGGAGAAGACUGCGGGUUCGAGUCCCGUACGGAACG

Variants of: B1
Assay: yeast fitness, log relative to wild type (ln ratio); higher = fitter; tRNA-Arg(CCU), competitive growth, 37 C, 1 M NaCl
Method in brief: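 Fitness is the natural log of a genotype's generation count divided by that of the wild type. A combinatorial library of tRNA-Arg(CCU) variants sat on a HIS3 centromeric plasmid in BY4742 lacking the chromosomal gene, from two independent transformations. Pools grew 4 generations in SC-HIS at 30 °C, then ~6.5 generations (~26.5 h) in SC-HIS 1M NaCl at 37 °C, with three outputs per input. Generations came from OD-scaled log2 output/input frequency, inverse-variance weighted across replicates, with variants counted by 125 bp paired-end Illumina sequencing.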

Row | Variant | yeast fitness (ln)
1 | GUUCCGUUGGCGUAAUGGUAACGCGUUUCCCUCCUAAGGAGACGAUUGCGGGUUCGAGUCCCGUACGGGUCG | -0.0621
2 | ACUCCUUUGGCGUAAUGGUAACGCGUUUCCCUCCUAAGGAGAAGAUUGCGGGUUCGAGUCCCGUAAGGAUUG | -0.264
3 | GGUCCGUUGGCGUAAUGGUAACGCGUUUCCCUCCUAAGGAGAAGACUGCGGGUUCGAGUCCCGUACGGGAUG | -0.152
4 | GUUCCGUUGGCGUAAUGGUAACGCGUCUCCCUCCUAAGGAGACGAUUGCGGGUUCGAGUCCCGUACGGGUCG | -0.133
5 | GUUCCAUUGGCGUAAUGGUAACGCGUUUCCCUCCUAAGGAGAAGAUUGCGGGUUCGAGUCCCGUACGGAGUG | -0.206
6 | AUUCCGUUGGCGUAAUGGUAACGCGUUUCCCUCCUAAGGAGAAGAUUGCGGGUUCGAGUCCCGUAUGGGGCG | -0.251
7 | GCUCCUUUGGCGUAAUGGUAACGCGUUUCCCUCCUAAGGAGAAGACUGCGGGUUCGAGUCCCGUACGGAGUG | -0.309
8 | GUUCCGUUGGCGUAAUGGUAACGCGUCUCCCUCCUAAGGAGAAGAUUGCGGGUUCGAGUCCCGUAUGGGGUG | -0.084
9 | GGUCCGUUGGCGUAAUGGUAACGCGUUUCCCUCCUAAGGAGACGACUGCGGGUUCGAGUCCCGUAAGGAUUG | -0.319
10 | AGUCCAUUGGCGUAAUGGUAACGCGUUUCCCUCCUAAGGAGAAGACUGCGGGUUCGAGUCCCGUAUGGAUCG | -0.234
11 | GCUCCGUUGGCGUAAUGGUAACGCGUUUCCCUCCUAAGGAGACGACUGCGGGUUCGAGUCCCGUAUGGAUUG | -0.343
12 | ACUCCGUUGGCGUAAUGGUAACGCGUUUCCCUCCUAAGGAGACGACUGCGGGUUCGAGUCCCGUACGGGUUG | -0.345
13 | GUUCCUUUGGCGUAAUGGUAACGCGUUUCCCUCCUAAGGAGACGACUGCGGGUUCGAGUCCCGUAAGGGGUG | -0.338
14 | GGUCCUUUGGCGUAAUGGUAACGCGUUUCCCUCCUAAGGAGAAGACUGCGGGUUCGAGUCCCGUAAGGAGCG | -0.243
15 | AGUCCAUUGGCGUAAUGGUAACGCGUUUCCCUCCUAAGGAGACGAUUGCGGGUUCGAGUCCCGUAAGGAAUG | -0.323
16 | AUUCCAUUGGCGUAAUGGUAACGCGUCUCCCUCCUAAGGAGAAGACUGCGGGUUCGAGUCCCGUAAGGAUUG | -0.163
17 | GGUCCAUUGGCGUAAUGGUAACGCGUUUCCCUCCUAAGGAGAAGACUGCGGGUUCGAGUCCCGUAAGGAGCG | -0.15
18 | GGUCCAUUGGCGUAAUGGUAACGCGUUUCCCUCCUAAGGAGACGAUUGCGGGUUCGAGUCCCGUACGGGUUG | -0.384
19 | AGUCCGUUGGCGUAAUGGUAACGCGUUUCCCUCCUAAGGAGAAGACUGCGGGUUCGAGUCCCGUAAGGGGUG | -0.265

Row | Variant | yeast fitness (ln)
20 | AUUCCGUUGGCGUAAUGGUAACGCGUUUCCCUCCUAAGGAGAAGAUUGCGGGUUCGAGUCCCGUAAGGGGCG | -0.248
21 | AGUCCAUUGGCGUAAUGGUAACGCGUCUCCCUCCUAAGGAGAAGACUGCGGGUUCGAGUCCCGUACGGAGCG | -0.16
22 | GCUCCUUUGGCGUAAUGGUAACGCGUCUCCCUCCUAAGGAGAAGACUGCGGGUUCGAGUCCCGUAUGGAUCG | -0.0735
23 | GCUCCUUUGGCGUAAUGGUAACGCGUCUCCCUCCUAAGGAGACGAUUGCGGGUUCGAGUCCCGUACGGGAUG | -0.17
24 | GGUCCAUUGGCGUAAUGGUAACGCGUCUCCCUCCUAAGGAGAAGAUUGCGGGUUCGAGUCCCGUAUGGGAUG | -0.155
25 | GUUCCUUUGGCGUAAUGGUAACGCGUUUCCCUCCUAAGGAGACGAUUGCGGGUUCGAGUCCCGUAAGGAUUG | -0.357
26 | AUUCCUUUGGCGUAAUGGUAACGCGUUUCCCUCCUAAGGAGACGACUGCGGGUUCGAGUCCCGUAAGGGGUG | -0.417
27 | AUUCCUUUGGCGUAAUGGUAACGCGUUUCCCUCCUAAGGAGAAGACUGCGGGUUCGAGUCCCGUAUGGAGCG | -0.391
28 | GGUCCAUUGGCGUAAUGGUAACGCGUCUCCCUCCUAAGGAGACGACUGCGGGUUCGAGUCCCGUAUGGGGUG | -0.304
29 | GCUCCGUUGGCGUAAUGGUAACGCGUCUCCCUCCUAAGGAGACGACUGCGGGUUCGAGUCCCGUAUGGGGUG | -0.23
30 | GGUCCGUUGGCGUAAUGGUAACGCGUUUCCCUCCUAAGGAGACGAUUGCGGGUUCGAGUCCCGUAAGGGUCG | -0.175
31 | AUUCCUUUGGCGUAAUGGUAACGCGUCUCCCUCCUAAGGAGACGACUGCGGGUUCGAGUCCCGUAUGGAGCG | -0.339
32 | AGUCCGUUGGCGUAAUGGUAACGCGUCUCCCUCCUAAGGAGACGACUGCGGGUUCGAGUCCCGUACGGAUUG | -0.0335
33 | GUUCCUUUGGCGUAAUGGUAACGCGUUUCCCUCCUAAGGAGAAGACUGCGGGUUCGAGUCCCGUAUGGGUCG | -0.329
34 | ACUCCUUUGGCGUAAUGGUAACGCGUUUCCCUCCUAAGGAGAAGAUUGCGGGUUCGAGUCCCGUAUGGGUUG | -0.518
35 | AGUCCGUUGGCGUAAUGGUAACGCGUCUCCCUCCUAAGGAGACGAUUGCGGGUUCGAGUCCCGUAAGGAGUG | -0.187
36 | ACUCCAUUGGCGUAAUGGUAACGCGUCUCCCUCCUAAGGAGACGAUUGCGGGUUCGAGUCCCGUACGGAACG | 0.0217
37 | AGUCCAUUGGCGUAAUGGUAACGCGUUUCCCUCCUAAGGAGAAGACUGCGGGUUCGAGUCCCGUACGGGGUG | -0.443

Source: the RNAGym collection of RNA variant scans (doi:10.1038/s41586-018-0170-7)
